IC50, MIC and LC50 data for 18 compounds are collected here from ChEMBL document CHEMBL4138225, “Development of novel anti-filarial agents using carbamo(dithioperoxo)thioate derivatives” (Eur J Med Chem, 2018).

SMILES strings stand for the structures. Converted amounts (≈) assume the structure as drawn.

The test system of assay [1] is Setaria cervi. Kind of assay: Antifilarial activity against Setaria cervi microfilariae assessed as reduction in worm movement measured every 6 hrs up to 24 hrs by microscopy. Type of assay: functional, organism-based. A digest of the protocol: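 About 1×10^5 S. cervi mf per well in RPMI-1640 with 10% FBS at 5% CO2, given a dose series. Motility checked by microscope every 6 h up to 24 h and scored 4 (highly motile) down to 0 (dead). IC50 and MIC calculated from scores; three experiments in triplicate, mean ± SE.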

In assay [2] the test system is Setaria cervi. As to the kind of experiment: Antifilarial activity against Setaria cervi microfilariae after 24 hrs by MTT assay. It is filed as functional. Put shortly:
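Bovine S. cervi microfilariae incubated with compounds (DMSO-dissolved) in RPMI-1640 + 10% FBS, 5% CO2, 24 h. Worms washed in PBS; ~1×10^3 suspended in 0.3 ml MTT 0.25 mg/ml, 37 °C 2 h in dark. Formazan dissolved in DMSO, absorbance at 595 nm. Percent inhibition computed; LC50 fitted; ≥4 repeats, mean ± SE.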

Turning to `S=C(SSc1cccc2ccccc12)N1CCOCC1`, in the assay with Setaria cervi [1], the IC50 came out at 22.2 µg/mL (≈ 69.1 µM) and the minimum inhibitory concentration (MIC) was determined as 7.41 µg/mL (≈ 23 µM). This compound showed an LC50 in the assay on Setaria cervi [2] of 88.9 µg/mL (≈ 277 µM).

For the compound `S=C(SSc1ccccn1)N1CCc2ccccc2C1`, in the assay with Setaria cervi [1], the IC50 was 24.8 µg/mL (≈ 77.8 µM) and the MIC came to 8.26 µg/mL (≈ 25.9 µM). Further, the LC50 in the assay on Setaria cervi [2] stood at 99.2 µg/mL (≈ 311 µM).

Consider `COc1ccc(SSC(=S)N2CCc3ccccc3C2)cc1`, for which, in the assay on Setaria cervi [1], the IC50 came to 31.4 µg/mL (≈ 90.4 µM) and the MIC worked out at 10.5 µg/mL (≈ 30.1 µM). For the same compound, the LC50 in the assay on Setaria cervi [2] turned out to be 126 µg/mL (≈ 361 µM).

On to `S=C(SSc1cccc2ccccc12)N1CCc2ccccc2C1`, for which, in the assay on Setaria cervi [1], the IC50 was 32.7 µg/mL (≈ 89 µM) and the MIC turned out to be 10.9 µg/mL (≈ 29.7 µM). Also, the LC50 in the assay on Setaria cervi [2] turned out to be 131 µg/mL (≈ 356 µM).

Take `S=C(SSc1ncccn1)N1CCc2ccccc2C1`: in the assay on Setaria cervi [1], the IC50 was found to be 31.1 µg/mL (≈ 97.3 µM) and the minimal inhibitory concentration (MIC) turned out to be 10.4 µg/mL (≈ 32.4 µM). The median lethal concentration (LC50) with Setaria cervi [2] is 124 µg/mL (≈ 389 µM).

In the case of `COc1ccc(SSC(=S)N2CCC(Cc3ccccc3)CC2)cc1`, in the assay with Setaria cervi [1], the half-inhibitory concentration (IC50) worked out at 62.1 µg/mL (≈ 159 µM) and the MIC stood at 20.7 µg/mL (≈ 53.1 µM). This compound also showed a 50% lethal concentration (LC50) in the assay on Setaria cervi [2] of 248 µg/mL (≈ 638 µM).

In the case of `Cc1ccc(SSC(=S)N2CCCC2)cc1`, in the assay with Setaria cervi [1], the IC50 came out at 23.6 µg/mL (≈ 87.5 µM) and the MIC is 7.86 µg/mL (≈ 29.2 µM). In addition, the median lethal concentration (LC50) in the assay with Setaria cervi [2] came to 94.3 µg/mL (≈ 350 µM).

With `Cc1ccc(SSC(=S)N2CCOCC2)cc1`, in the assay on Setaria cervi [1], the IC50 amounted to 19.9 µg/mL (≈ 69.7 µM) and the minimum inhibitory concentration (MIC) came to 6.63 µg/mL (≈ 23.2 µM). In the assay with Setaria cervi [2], this compound showed a median lethal concentration (LC50) of 79.6 µg/mL (≈ 279 µM).

With `S=C(SSc1cccc2ccccc12)N1CCC(Cc2ccccc2)CC1`, in the assay on Setaria cervi [1], the IC50 came to 60.7 µg/mL (≈ 148 µM) and the MIC was 20.2 µg/mL (≈ 49.4 µM). The same compound showed an LC50 in the assay on Setaria cervi [2] of 243 µg/mL (≈ 593 µM).

As for `Cc1ccc(SSC(=S)N2CCC(Cc3ccccc3)CC2)cc1`, in the assay with Setaria cervi [1], the IC50 was 19.6 µg/mL (≈ 52.6 µM) and the minimal inhibitory concentration (MIC) was determined as 1.22 µg/mL (≈ 3.27 µM). For the same compound, the LC50 with Setaria cervi [2] came out at 22.5 µg/mL (≈ 60.3 µM).

Regarding `S=C(SSc1ccccn1)N1CCOCC1`, in the assay on Setaria cervi [1], the IC50 came to 47.7 µg/mL (≈ 175 µM) and the MIC turned out to be 15.9 µg/mL (≈ 58.3 µM). Moreover, the LC50 in the assay on Setaria cervi [2] stood at 191 µg/mL (≈ 700 µM).

As to `Cc1ccc(SSC(=S)N2CCc3ccccc3C2)cc1`, in the assay on Setaria cervi [1], the IC50 was determined as 32.1 µg/mL (≈ 96.9 µM) and the MIC is 10.7 µg/mL (≈ 32.3 µM). Also, the LC50 in the assay on Setaria cervi [2] was 128 µg/mL (≈ 388 µM).

As to `S=C(SSc1ncccn1)N1CCC(Cc2ccccc2)CC1`, in the assay on Setaria cervi [1], the IC50 stood at 59.9 µg/mL (≈ 166 µM) and the minimal inhibitory concentration (MIC) was found to be 20 µg/mL (≈ 55.2 µM). This compound also came in with an LC50 in the assay on Setaria cervi [2] of 240 µg/mL (≈ 663 µM).

Turning to `S=C(SSc1ccccn1)N1CCC(Cc2ccccc2)CC1`, in the assay on Setaria cervi [1], the IC50 worked out at 59.1 µg/mL (≈ 164 µM) and the minimal inhibitory concentration (MIC) was 19.7 µg/mL (≈ 54.7 µM). In the assay on Setaria cervi [2], this compound returned a median lethal concentration (LC50) of 237 µg/mL (≈ 656 µM).

Turning to `COc1ccc(SSC(=S)N2CCCC2)cc1`, in the assay on Setaria cervi [1], the IC50 came to 24.2 µg/mL (≈ 85 µM) and the MIC is 8.08 µg/mL (≈ 28.3 µM). This compound also had an LC50 in the assay on Setaria cervi [2] of 97 µg/mL (≈ 340 µM).

In the case of `COc1ccc(SSC(=S)N2CCOCC2)cc1`, in the assay on Setaria cervi [1], the half-maximal inhibitory concentration (IC50) amounted to 20.1 µg/mL (≈ 66.6 µM) and the MIC was 6.69 µg/mL (≈ 22.2 µM). For the same compound, the LC50 in the assay with Setaria cervi [2] came to 80.3 µg/mL (≈ 266 µM).

For `S=C(SSc1ccccn1)N1CCCCC1`, in the assay on Setaria cervi [1], the half-maximal inhibitory concentration (IC50) amounted to 24.3 µg/mL (≈ 89.9 µM) and the minimal inhibitory concentration (MIC) amounted to 8.69 µg/mL (≈ 32.1 µM). Besides, the LC50 with Setaria cervi [2] stood at 97.3 µg/mL (≈ 360 µM).

Take `S=C(SSc1cccc2ccccc12)N1CCCC1`: in the assay with Setaria cervi [1], the IC50 came to 22.6 µg/mL (≈ 73.9 µM) and the minimal inhibitory concentration (MIC) was 7.52 µg/mL (≈ 24.6 µM). The compound further had an LC50 in the assay with Setaria cervi [2] of 90.3 µg/mL (≈ 296 µM).
